Test results published in ChEMBL document CHEMBL4431316, “New 6-Aminoquinoxaline Derivatives with Neuroprotective Effect on Dopaminergic Neurons in Cellular and Animal Parkinson Disease Models” (J Med Chem, 2016).
pIC50: −log10 of the molar value. Activity calls are given as the source filed them. No cut-off for these calls is given here.

Tests used:
[1] = system: Astrocyte; assay: Neuroprotective activity in Sprague-Dawley rat astrocytes assessed as effect on vimentin positive cell density and morphology at 10 uM by fluorescence microscopic method; assay type: functional, cell-based
Procedure, shortened: (§1)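 Midbrain cultures labelled for vimentin, a glial marker. Density and morphology of glial cells scored semi-quantitatively by fluorescence microscopy. Compounds tested at 10 and 50 µM, one at 100 µM; dbcAMP as reference.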

[2] = system: Mus musculus; assay: (§2) Neuroprotective activity against MPTP-induced C57BL/6 mouse SN DA neuron toxicity model assessed as survival of Th immunopositive cells at 50 mg/kg/day, po bid pretreated for 3 days followed by MPTP challenge and further administration of compound up to day 11 by immunohistochemical analysis relative to control; assay type: functional; conditions: C57BL/6, po
Procedure, shortened: (§3)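 C57BL/6 mice given sub-chronic MPTP treatment. Test agent given per os twice daily (2x25 or 2x50 mg/kg/day) for 11 days. TH+ neurons counted in one hemisphere per mouse. Expressed as % of vehicle-treated mice, mean ± SEM, n=9-12.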

[3] = system: Astrocyte; assay: Neuroprotective activity in Sprague-Dawley rat astrocytes assessed as effect on vimentin positive cell density and morphology at 50 uM by fluorescence microscopic method; assay type: functional, cell-based; procedure, shortened: as §1
[4] = species on record: Rattus norvegicus; assay: Neuroprotective activity in Sprague-Dawley rat DA neuron death PD model assessed as survival of Th immunopositive cells at 50 uM after 10 days in presence of anti-GDNF antibody by immunofluorescence assay; assay type: functional
[5] = species on record: Rattus norvegicus; assay: Antioxidant activity in Sprague-Dawley rat DA neuron assessed as reduction in ferrous iron-mediated neuron death at 5 uM; assay type: functional
Procedure, shortened: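 Midbrain cultures with DA cell death driven by a Fenton-type reaction, ferrous iron reacting with molecular oxygen in the medium (chronic oxidative stress). Test compound 1-10 µM; desferrioxamine 10 µM as positive control. Readout is DA neuron (TH+) survival. P < 0.05 vs control cultures.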

[6] = Neuroprotective activity in Sprague-Dawley rat DA neuron death PD model assessed as survival of Th immunopositive cells at 10 uM after 10 days by immunofluorescence assay relative to control; assay type: functional; conditions: 240 h, read-out: Survival
Procedure, shortened: (§4)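 Midbrain cultures in which DA neurons die spontaneously and selectively through a mechanism involving immature astrocytes and calcium dyshomeostasis. Compounds were present for 10 days in vitro, screened at 50 µM (100 µM for one analog) and retested at 10 µM. dbcAMP 1 mM served as reference. Surviving TH+ neurons were counted and expressed as % of corresponding untreated control cultures.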

[7] = species on record: Rattus norvegicus; assay: Neuroprotective activity in Sprague-Dawley rat DA neuron death PD model assessed as survival of Th immunopositive cells treated at 10 to 50 uM in presence of GDNF for 10 days followed by deprivation of GDNF for next 5 days by immunofluorescence assay; assay type: functional
Procedure, shortened: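 Midbrain cultures kept with GDNF (20 ng/ml) for 10 days, then deprived of GDNF from 11 to 15 DIV, with test compound 10-50 µM. TH+ neurons counted and compared with cultures kept on GDNF to 15 DIV. P < 0.05 vs GDNF-treated and vs GDNF-deprived cultures.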

[8] = target: T1, Amine oxidase [flavin-containing] B (Rattus norvegicus, UniProt P19643); assay: Inhibition of rat mitochondrial MAO-B using DAB as substrate incubated for 30 mins by HPLC analysis
T1 sequence (P19643 whole entry): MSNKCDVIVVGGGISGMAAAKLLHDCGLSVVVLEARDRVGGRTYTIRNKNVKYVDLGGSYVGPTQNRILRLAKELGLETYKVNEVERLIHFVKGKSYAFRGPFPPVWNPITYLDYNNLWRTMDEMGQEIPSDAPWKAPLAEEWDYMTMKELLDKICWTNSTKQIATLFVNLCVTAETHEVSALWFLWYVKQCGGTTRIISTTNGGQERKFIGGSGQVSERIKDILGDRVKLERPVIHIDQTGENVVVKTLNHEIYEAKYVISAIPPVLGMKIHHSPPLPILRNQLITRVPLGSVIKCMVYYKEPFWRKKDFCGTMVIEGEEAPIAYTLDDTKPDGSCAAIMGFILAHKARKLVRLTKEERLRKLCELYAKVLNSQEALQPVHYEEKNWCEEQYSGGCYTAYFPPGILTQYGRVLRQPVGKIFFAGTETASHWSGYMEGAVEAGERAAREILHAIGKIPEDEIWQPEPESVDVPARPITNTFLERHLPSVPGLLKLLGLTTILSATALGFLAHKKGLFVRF

[9] = species on record: Rattus norvegicus; assay: Neuroprotective activity in Sprague-Dawley rat DA neuron death PD model assessed as inhibition of calcium mobilization at 50 uM after 10 days in presence of RyR channel blocker dantrolene; assay type: functional
[10] = species on record: Rattus norvegicus; assay: Neuroprotective activity in Sprague-Dawley rat DA neuron death PD model assessed as increase in [2,5,6-3H]DA uptake at 10 to 50 uM after 10 days by liquid scintillation counting spectrometric analysis; assay type: functional
Procedure, shortened: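 Midbrain cultures in which DA neurons die spontaneously and selectively. Treated with test compound (10-50 µM) or dbcAMP (1 mM, reference) up to 10 DIV. Tritium-labeled DA uptake quantified as a marker of DA cell function and differentiation. Uptake rate per TH+ neuron also derived. *P < 0.05 vs control.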

[11] = system: Mus musculus; assay: Neuroprotective activity against MPTP-induced C57BL/6 mouse DA neuron toxicity model assessed as reduction of striatal DA turnover at 25 mg/kg/day, po bid pretreated for 3 days followed by MPTP challenge and further administration of compound up to day 11 by HPLC method; assay type: functional; parameters: scale not given: the % may be the effect or the level left
[12] = system: Mus musculus; assay: Neuroprotective activity against MPTP-induced C57BL/6 mouse DA neuron toxicity model assessed as restoration of striatal HVA level at 25 mg/kg/day, po bid pretreated for 3 days followed by MPTP challenge and further administration of compound up to day 11 by HPLC method (reference value: 53 +/- 3%); assay type: functional
[13] = system: Astrocyte; assay: Neuroprotective activity in Sprague-Dawley rat astrocytes assessed as [methyl-3H]thymidine incorporation at 10 to 50 uM after 8 days by liquid scintillation counting assay relative to control; assay type: functional
Procedure, shortened: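 Glial proliferation in midbrain cultures measured as [methyl-3H]-thymidine incorporation at 8 DIV, with test compound 10-50 µM. DbcAMP 1 mM as positive control. Expressed as % of control.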

[14] = system: Mus musculus; assay: Neuroprotective activity against MPTP-induced C57BL/6 mouse DA neuron toxicity model assessed as restoration of striatal DA level at 50 mg/kg/day, po bid pretreated for 3 days followed by MPTP challenge and further administration of compound up to day 11 by HPLC method; assay type: functional, organism-based
[15] = system: Mus musculus; assay: as §2, with “25” for “50”, “(reference value: 61 +/- 5%)” for “relative to control”; assay type: functional; conditions: C57BL/6, po; procedure, shortened: as §3
[16] = Neuroprotective activity in Sprague-Dawley rat DA neuron death PD model assessed as survival of Th immunopositive cells at 50 uM after 10 days by immunofluorescence assay; assay type: functional; conditions: 240 h, read-out: Survival; procedure, shortened: as §4
[17] = species on record: Rattus norvegicus; assay: Neuritogenic activity in Sprague-Dawley rat DA neuron death PD model assessed as development of neurite network in Th immunopositive cells at 10 to 50 uM after 10 days by microscopic analysis relative to control; assay type: functional, cell-based
Procedure, shortened: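 Midbrain cultures treated or not with test compound (10-50 µM) for 10 DIV, then immunostained for TH. Neuritic network of TH+ neurons examined microscopically against control neurons. DbcAMP 1 mM as reference protective molecule.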

[18] = species on record: Rattus norvegicus; assay: Neuroprotective activity in Sprague-Dawley rat DA neuron death PD model assessed as inhibition of calcium mobilization at 50 uM after 10 days in presence of L-type voltage gated calcium channel blocker nifedipine; assay type: functional
[19] = system: Mus musculus; assay: Neuroprotective activity against MPTP-induced C57BL/6 mouse DA neuron toxicity model assessed as restoration of striatal HVA level at 50 mg/kg/day, po bid pretreated for 3 days followed by MPTP challenge and further administration of compound up to day 11 by HPLC method; assay type: functional, organism-based
[20] = system: Mus musculus; assay: Neuroprotective activity against MPTP-induced C57BL/6 mouse DA neuron toxicity model assessed as decrease in striatal DOPAC level at 50 mg/kg/day, po bid pretreated for 3 days followed by MPTP challenge and further administration of compound up to day 11 by HPLC method; assay type: functional, organism-based
[21] = system: Mus musculus; assay: Neuroprotective activity against MPTP-induced C57BL/6 mouse DA neuron toxicity model assessed as restoration of striatal DA level at 25 mg/kg/day, po bid pretreated for 3 days followed by MPTP challenge and further administration of compound up to day 11 by HPLC method (reference value: 28 +/- 2%); assay type: functional

With Nc1ccc2ncc(-c3ccccc3)nc2c1 the Activity [1] was “inactive”, the survival at 50 mg/kg/day [2] was 91% and the Activity [3] was “inactive”. The Activity [4] was “Active”, the Activity [5] was “Active” and the viability at 10 µM [6] was 152%. The Activity [7] was “Active”, the pIC50 [8] was 3.29 and the inhibition [9] was “inactive”. For the same compound, the Activity [10] was “Active”, the Activity [11] was 36% and the Activity [12] was 64%. For the same compound, the Activity [13] was 93.8%, the Activity [14] was “Active” and the survival at 25 mg/kg/day [15] was 78%. The viability at 50 µM [16] was 226%, the Activity [17] was “Active” and the inhibition [18] was “Active”. For the same compound, the Activity [19] was “Active”, the Activity [20] was “Active” and the Activity [21] was 39%.
